Screening results as filed in PubChem BioAssay.
This is a sample that favours compounds with a hit; in the whole collection about 1.9% have one here.
V-ATPase pH – regulators of yeast V-ATPase proton pumping, primary screen, pHLuorin cytosolic pH fluorescence; hit rate 0.37% among 350,000; response, % at 10 µM; AID 504577, 2011; S. cerevisiae; in the data active = response mostly above about 7.3%, no sharp cut-off; inactive = mostly below about 5.4%; note: actives read high
T cell modulator – modulators of CD8 T cell-vesicle binding, primary screen, mouse 2C CD8+ T cells, flow cytometry. 2C CD8+ T cell-vesicle binding; stronger effect = lower value. response (vesicle binding), % at 7 µM. hit rate 0.068% among 330,000;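 active = response, share of CD8 T cells binding vesicles, and their 90th percentile fluorescence all below set limits, cut at about 80% in these data, passing the limit was not always enough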;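 note: values below 100% mean blocked vesicle binding to the CD8+ T cells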
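Benchmarks: naked versus QL9-loaded vesicles / Assay system: purified 2C TCR transgenic mouse naive CD8+ T cells / Technique: high-throughput flow cytometry with anti-B7-1 and anti-CD8 staining / Timing: Cell–vesicle co-incubation 1.5 h at 37 °C, staining 20 min on ice / Read-out: percent CD8+ FL2 mean versus row control / Probe or stimulus: QL9-loaded Drosophila micro-vesicles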
Rce1 inhib – yeast Rce1p protease inhibitors, primary screen, biochemical, fluorescence, cell-free homogeneous | yeast membranes, quenched prenylated peptide cleavage fluorescence | hit rate 0.27% among 290,000 | calls only;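 active = fall in fluorescence gain of 50% or more versus controls, with final raw signal at or below 3038400; inconclusive = same 50% fall but final raw signal above 3038400; inactive = fall in fluorescence gain under 50%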;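 note: plate controls were neutral control wells for no effect and wells lacking membranes for full effect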
Target sequence (Q03530 whole entry, looked up): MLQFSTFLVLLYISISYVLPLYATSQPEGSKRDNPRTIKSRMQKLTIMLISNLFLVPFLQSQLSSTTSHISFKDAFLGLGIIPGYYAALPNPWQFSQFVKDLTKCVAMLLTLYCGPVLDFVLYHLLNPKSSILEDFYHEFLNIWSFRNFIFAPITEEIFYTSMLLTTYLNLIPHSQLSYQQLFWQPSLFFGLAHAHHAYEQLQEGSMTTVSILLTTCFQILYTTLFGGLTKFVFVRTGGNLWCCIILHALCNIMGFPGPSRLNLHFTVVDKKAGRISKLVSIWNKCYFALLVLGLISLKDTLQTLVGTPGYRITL
MIN6 prolif – inducers of MIN6 beta-cell proliferation, primary screen, ATP luminescence, uHTS | MIN6 cells proliferation, ATPlite luminescence, 48 h; cells starved in 0.2% serum; 100% = growth in 10% serum | proliferation, % at 10 µM | hit rate 0.29% among 330,000;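 active = compounds whose signal lies at least 3.5 SD above the mean of all wells on their plate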;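 note: 0% = DMSO-treated cells in low-serum medium and 100% = 10% serum control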
Yeast superoxide – reduction of superoxide in aged yeast, primary screen, HTS; S. cerevisiae aged cells, superoxide DHE fluorescence; stronger effect = lower value; superoxide response (% of plate mean), % at 10 µM; hit rate 0.18% among 330,000;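 active = superoxide response under a set limit, about three screen SD below normal, cut at about 65% in these data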;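 note: yeast aged for seven days with compound at 30 °C before DHE staining; 100% = average MFI of all compound-treated wells on the plate with controls excluded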
KLK7 zymogen act – proKLK7 zymogen activators, primary screen, biochemical, fluorescence intensity; Kallikrein-7 (Homo sapiens), P49862; purified proKLK7, EDANS-DABCYL substrate fluorescence; 100% is mature enzyme control, 0% vehicle; activation, % at 7 µM; hit rate 0.9% among 370,000; AID 652039, 2013;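 active = activation above the mean of all tested compounds plus 3 SD, computed per campaign excluding outliers beyond control limits, cut at about 13% in these data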
KLK7 act conf – proKLK7 zymogen activators, confirmation, biochemical, fluorescence intensity, triplicate; shares compounds with KLK7 zymogen act; purified proKLK7, EDANS-DABCYL substrate fluorescence; scaled: vehicle 0, mature enzyme 100; activation, % at 7 µM; hit rate 68% among 3,200;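 active = activation, as change over the incubation, above the mean of all tested compounds plus 3 SD, cut at about 13% in these data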
EDANS-DABCYL int – EDANS-DABCYL substrate optical interference, artefact control for kallikrein-7 zymogen activator project, biochemical, fluorescence intensity, high throughput. shares compounds with KLK7 zymogen act. activation, % at 7 µM. no enzyme, 4 h; solvent 0%, active enzyme control 100%. AID 686952, 2013. hit rate 80% among 3,200;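 active = activation above the all-compound mean plus 3 SD, ignoring values outside control-based bounds, cut at about 4.8% in these data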;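 note: value is the 4 h activation minus the activation read at time zero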
* marks the source's active call; other numbers are inactive results; i = inactive; ? = inconclusive; nt = no result given.

SMILES	V-ATPase pH	T cell modulator	Rce1 inhib	MIN6 prolif	Yeast superoxide	KLK7 zymogen act	KLK7 act conf	EDANS-DABCYL int
Cc1noc(C)c1-c1ccc(C(=O)NC2CCCCC2)c2occc12	nt	nt	nt	nt	nt	0.1	nt	nt
CC[C@]12c3[nH]c4cc(-c5ccco5)ccc4c3CCN1C(=O)[C@@H](CC(=O)NCCCn1ccnc1)C[C@@H]2C(=O)N1CCN(C(=O)c2ccco2)CC1	-1.4	nt	nt	nt	111.7	97.1*	130.8*	130.0*
CS(=O)(=O)N(CC(=O)N1CCOCC1)c1ccc2c(c1)OCO2	1.9	273.5	i	3.2	106.3	17.2*	0.5	-0.4
Cc1ccccc1NC(=O)COC(=O)CCc1c[nH]c2ccccc12	2.4	258.3	nt	1.6	98.0	-0.4	nt	nt
CCCN(CCC)c1cc(=O)nc2ccccn12	nt	nt	nt	nt	nt	0.0	nt	nt
Cc1ccccc1OCC(O)COc1ccccc1C	0.8	nt	nt	nt	nt	0.3	nt	nt
O=C(O)c1cccc(NC(=O)c2ccccc2NC(=O)c2cccc([N+](=O)[O-])c2)c1	6.4	282.2	i	-1.1	106.0	0.3	nt	nt
O=C(NCc1ccccc1)[C@@H]1CCCN1C(=O)[C@H]1CCCN1C(=O)c1c(F)cccc1F	nt	nt	nt	nt	nt	-0.1	nt	nt
O=C(NCCSc1ccccn1)c1ccc(Cl)cc1	-3.6	431.2	i	-2.6	101.8	0.4	nt	nt
O=C(N[C@H](Cc1ccccc1)C(=O)NCCN1CCOCC1)[C@H]1O[C@@H](n2ccc(=O)[nH]c2=O)[C@H](O)[C@@H]1O	nt	nt	nt	nt	nt	0.5	nt	nt
COc1ccc(NC(=O)CN2C(=O)c3cccc4cccc2c34)c(OC)c1	3.1	297.1	i	-1.9	97.0	304.2*	59.1*	67.1*
N#CC(Sc1ccccn1)c1ccc(Cl)cc1 (stereo unspecified)	0.7	224.1	i	1.2	105.9	15.8*	10.1	12.4*
COc1ccc(C(O)c2nc(-c3ccccc3C)cs2)cc1 (stereo unspecified)	nt	nt	nt	nt	nt	-0.3	nt	nt
COc1ccc(-n2c(O)c(/C=N/NS(=O)(=O)c3cccc([N+](=O)[O-])c3)c3ccccc3c2=O)cc1OC	-4.8	246.0	i	-1.9	105.9	24.2*	76.8*	66.9*
CCc1sc(C(=O)NNC(=O)c2cncc(Br)c2)cc1C	-1.6	300.0	nt	-1.7	82.3	0.7	nt	nt
N#Cc1c(N)n(CCNC(=O)c2ccccc2)c2nc3ccccc3nc12	5.5	378.7	i	-3.5	119.0	42.1*	68.5*	59.2*
CC[C@]12c3[nH]c4cc(-c5ccco5)ccc4c3CCN1C(=O)[C@@H](CC(=O)NCCN1CCOCC1)C[C@@H]2C(=O)N1CCN(C(=O)c2ccco2)CC1	0.6	nt	nt	nt	103.9	88.3*	63.7*	86.1*
CN(Cc1ccccc1)C(=O)c1ccc(NC(=O)Cc2cccc(NC(=O)C3CCN(C(=O)C4CCC4)CC3)c2)cc1	-3.1	484.0	nt	-0.7	107.7	0.7	nt	nt
CC(COc1cc(F)cc(C#N)c1)CN1CCC(C(O)(c2ccccc2)c2ccccc2)CC1 (stereo unspecified)	nt	nt	nt	nt	nt	0.0	nt	nt
CN1C(=O)N(C)C2(c3ccccc3)NC(=O)NC12c1ccccc1 (stereo unspecified)	-0.8	243.4	i	-2.1	97.8	0.3	nt	nt
Cc1onc(-c2ccccc2Cl)c1C(=O)NC(=S)Nc1ccccc1C(N)=O	2.8	281.8	i	-1.6	117.9	12.8*	8.0	9.1*
C[C@]12c3[nH]c4cc(-c5ccco5)ccc4c3CCN1C(=O)[C@@H](CC(=O)NCc1cccc(C(F)(F)F)c1)C[C@@H]2C(=O)N1CCOCC1	-0.2	nt	nt	nt	105.1	16.1*	-1.4	-2.2
